In ChEMBL document CHEMBL1156036, “A class of novel N-(3S-1,2,3,4-tetrahydroisoquinoline-3-carbonyl)-L-amino acid derivatives: their synthesis, anti-thrombotic activity evaluation, and 3D QSAR analysis” (Eur J Med Chem, 2009):
Square brackets hold non-standard residues; d marks the D form. Peptide text beside a SMILES is read from it. Tic = O=C(O)[C@@H]1Cc2ccccc2CN1

How the values were obtained:
Type in all cases: functional
[1] = Antiplatelet aggregatory activity in pig […] assessed as inhibition of platelet-activating factor-induced platelet aggregation; details: Sus scrofa
In short: (§1)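 Pig blood spun 1000g 10 min for platelet-rich plasma, then 1500g 10 min for platelet-poor plasma; platelets adjusted to 2×10^8/ml with autologous PPP. Test agent in NS (final 100 to 0.001 μM) added to 0.5 ml plasma, then inducer in NS: PAF 0.1 μM, ADP 10 μM, AA 350 μM or thrombin 0.1 U/ml (final). Optical aggregometry, 37 °C, 5 min, six tubes.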

[2] = system: Rattus norvegicus; assay: Antithrombotic activity in Wistar rat assessed as reduction of wet thrombus weight at 5 umol/kg, iv after 15 mins
In short: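 Male Wistar rats, 250-300 g, given agent dissolved in NS (kept on ice) intravenously; Aspirin 15 μmol/kg as reference, NS as vehicle. Pentobarbital sodium 80.0 mg/kg i.p. Arteriovenous shunt from right carotid artery to left jugular vein via polyethylene tube containing a thread; blood flowed 15 min; wet thrombus weighed, n = 12, mean ± SD.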

[3] = Antiplatelet aggregatory activity in pig […] assessed as inhibition of arachidonic acid-induced platelet aggregation; details: Sus scrofa; in short: as §1
[4] = Antiplatelet aggregatory activity in pig […] assessed as inhibition of ADP-induced platelet aggregation; details: Sus scrofa; in short: as §1
[5] = Antiplatelet aggregatory activity in pig […] assessed as inhibition of thrombin-induced platelet aggregation; details: Sus scrofa; in short: as §1

IC50 [1] [µM]	IC50 [3] [µM]	IC50 [4] [µM]	IC50 [5] [µM]	SMILES	Activity [2] [mg]
0.383	0.344	0.345	–	N[C@@H](CC(=O)O)C(=O)N1Cc2ccccc2C[C@H]1C(=O)O (H-Asp-[Tic]-OH)	20.3
0.67	0.351	0.324	0.684	N[C@@H](Cc1c[nH]cn1)C(=O)N1Cc2ccccc2C[C@H]1C(=O)O (H-His-[Tic]-OH)	21.78
0.891	0.573	0.336	0.73	CC(C)C[C@H](N)C(=O)N1Cc2ccccc2C[C@H]1C(=O)O (H-Leu-[Tic]-OH)	19.12
–	0.526	0.373	0.59	O=C(O)[C@@H]1Cc2ccccc2CN1C(=O)[C@@H]1CCCN1 (H-Pro-[Tic]-OH)	21.09
0.404	0.215	0.24	0.879	C[C@@H](O)[C@H](N)C(=O)N1Cc2ccccc2C[C@H]1C(=O)O (H-Thr-[Tic]-OH)	20.73
0.544	0.369	0.494	0.589	N[C@@H](CCC(=O)O)C(=O)N1Cc2ccccc2C[C@H]1C(=O)O (H-Glu-[Tic]-OH)	20.87
0.632	0.423	0.389	0.653	CC(C)[C@H](N)C(=O)N1Cc2ccccc2C[C@H]1C(=O)O (H-Val-[Tic]-OH)	20.12
0.36	0.43	0.534	0.495	NC(=O)C[C@H](N)C(=O)N1Cc2ccccc2C[C@H]1C(=O)O (H-Asn-[Tic]-OH)	22.66
0.267	0.572	0.103	0.498	N[C@@H](CO)C(=O)N1Cc2ccccc2C[C@H]1C(=O)O (H-Ser-[Tic]-OH)	18
0.472	0.521	0.323	0.829	NCCCC[C@H](N)C(=O)N1Cc2ccccc2C[C@H]1C(=O)O (H-Lys-[Tic]-OH)	21.31
0.875	0.44	0.365	0.761	NCC(=O)N1Cc2ccccc2C[C@H]1C(=O)O (H-Gly-[Tic]-OH)	21.17
0.945	0.452	0.651	0.741	C[C@H](N)C(=O)N1Cc2ccccc2C[C@H]1C(=O)O (H-Ala-[Tic]-OH)	20.3
–	0.666	0.37	0.851	N[C@@H](Cc1ccccc1)C(=O)N1Cc2ccccc2C[C@H]1C(=O)O (H-Phe-[Tic]-OH)	22.23
0.517	0.298	0.21	0.565	N=C(N)NCCC[C@H](N)C(=O)N1Cc2ccccc2C[C@H]1C(=O)O (H-Arg-[Tic]-OH)	20.06
0.392	0.407	0.302	0.555	NC(=O)CC[C@H](N)C(=O)N1Cc2ccccc2C[C@H]1C(=O)O (H-Gln-[Tic]-OH)	21.3
0.831	0.238	0.315	0.674	CC[C@H](C)[C@H](N)C(=O)N1Cc2ccccc2C[C@H]1C(=O)O (H-Ile-[Tic]-OH)	21.14
0.409	0.382	0.265	–	CSCC[C@H](N)C(=O)N1Cc2ccccc2C[C@H]1C(=O)O (H-Met-[Tic]-OH)	19.56

SMILES	IC50 [1] [µM]	IC50 [3] [µM]	IC50 [4] [µM]	IC50 [5] [µM]	Activity [2] [mg]
N[C@@H](Cc1ccc(O)cc1)C(=O)N1Cc2ccccc2C[C@H]1C(=O)O (H-Tyr-[Tic]-OH)	0.668	0.535	–	0.736	20.92
